# Numbering of substitutions follows the chain as printed. Names may count otherwise.
# B1: ΔC1: RSK1 with the last C-terminal residue truncated (1–734), no functional PBM (protein)
# chain: MPLAQLKEPWPLMELVPLDPENGQTSGEEAGLQPSKDEGVLKEISITHHVKAGSEKADPSHFELLKVLGQGSFGKVFLVRKVTRPDSGHLYAMKVLKKATLKVRDRVRTKMERDILADVNHPFVVKLHYAFQTEGKLYLILDFLRGGDLFTRLSKEVMFTEEDVKFYLAELALGLDHLHSLGIIYRDLKPENILLDEEGHIKLTDFGLSKEAIDHEKKAYSFCGTVEYMAPEVVNRQGHSHSADWWSYGVLMFEMLTGSLPFQGKDRKETMTLILKAKLGMPQFLSTEAQSLLRALFKRNPANRLGSGPDGAEEIKRHVFYSTIDWNKLYRREIKPPFKPAVAQPDDTFYFDTEFTSRTPKDSPGIPPSAGAHQLFRGFSFVATGLMEDDGKPRAPQAPLHSVVQQLHGKNLVFSDGYVVKETIGVGSYSECKRCVHKATNMEYAVKVIDKSKRDPSEEIEILLRYGQHPNIITLKDVYDDGKHVYLVTELMRGGELLDKILRQKFFSEREASFVLHTIGKTVEYLHSQGVVHRDLKPSNILYVDESGNPECLRICDFGFAKQLRAENGLLMTPCYTANFVAPEVLKRQGYDEGCDIWSLGILLYTMLAGYTPFANGPSDTPEEILTRIGSGKFTLSGGNWNTVSETAKDLVSKMLHVDPHQRLTAKQVLQHPWVTQKDKLPQSQLSHQDLQLVKGAMAATYSALNSSKPTPQLKPIESSILAQRRVRKLPSTT
# modifications: left off: SmBiT, N-terminal, kept
# B2: WT: full-length wild type RSK1 (1–735) (protein)
# chain: MPLAQLKEPWPLMELVPLDPENGQTSGEEAGLQPSKDEGVLKEISITHHVKAGSEKADPSHFELLKVLGQGSFGKVFLVRKVTRPDSGHLYAMKVLKKATLKVRDRVRTKMERDILADVNHPFVVKLHYAFQTEGKLYLILDFLRGGDLFTRLSKEVMFTEEDVKFYLAELALGLDHLHSLGIIYRDLKPENILLDEEGHIKLTDFGLSKEAIDHEKKAYSFCGTVEYMAPEVVNRQGHSHSADWWSYGVLMFEMLTGSLPFQGKDRKETMTLILKAKLGMPQFLSTEAQSLLRALFKRNPANRLGSGPDGAEEIKRHVFYSTIDWNKLYRREIKPPFKPAVAQPDDTFYFDTEFTSRTPKDSPGIPPSAGAHQLFRGFSFVATGLMEDDGKPRAPQAPLHSVVQQLHGKNLVFSDGYVVKETIGVGSYSECKRCVHKATNMEYAVKVIDKSKRDPSEEIEILLRYGQHPNIITLKDVYDDGKHVYLVTELMRGGELLDKILRQKFFSEREASFVLHTIGKTVEYLHSQGVVHRDLKPSNILYVDESGNPECLRICDFGFAKQLRAENGLLMTPCYTANFVAPEVLKRQGYDEGCDIWSLGILLYTMLAGYTPFANGPSDTPEEILTRIGSGKFTLSGGNWNTVSETAKDLVSKMLHVDPHQRLTAKQVLQHPWVTQKDKLPQSQLSHQDLQLVKGAMAATYSALNSSKPTPQLKPIESSILAQRRVRKLPSTTL
# modifications: left off: SmBiT, N-terminal, kept
# B3: L714E: RSK1 mutant; eliminates the interaction between ERK and RSK (protein)
# chain: B2 chain with L714E
# modifications: left off: SmBiT, N-terminal, kept
# What was measured:
# MAGI1 = test: NanoBiT protein-protein interaction assay; type: cell-based, human; details: full-length proteins, serum-starved HEK293T, n=6, vs WT RSK1
# Summary of the method: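 Full-length RSK1 (N-terminal SmBiT) is co-expressed with full-length MAGI1–LgBiT in HEK293T cells by FuGene HD transfection, then serum-starved for 20 h in CO2-independent medium. Cells are read with Nano-Glo 24 h post-transfection. Steady-state luminescence of mutant sensors is referenced to the wild-type pair. For the 20 ng/ml EGF response, signal is followed for 60 min and normalized to initial luminescence and to furimazine decay in unstimulated cells. At least 6 biological replicates.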
# RhoA = test: G-LISA RhoA activation assay; type: cell-based; details: RSK1/2 knockout HEK293T, n=4; for serum-stimulated RhoA activity: serum-starved, 20% serum 5 min
# SYNJ2BP = test: NanoBiT protein-protein interaction assay; type: cell-based, human; details: full-length proteins, serum-starved HEK293T, n=6, vs WT RSK1
# Summary of the method: (§1)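 Full-length RSK1 (N-terminal SmBiT) is paired with an N-terminal LgBiT fusion of the partner: ARHGEF12 isoform 2, GOPC isoform 2, PARD3B 1–913, or SYNJ2BP. Sensors are transiently co-expressed in HEK293T cells, which are serum-starved for 20 h from 4 h post-transfection and assayed with Nano-Glo at 24 h. Steady-state signal is referenced to the wild-type pair. For the EGF response (20 ng/ml, 60 min), signal is normalized to initial luminescence and to unstimulated furimazine decay. At least 6 replicates.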
# GOPC = test: NanoBiT protein-protein interaction assay; type: cell-based, human; details: full-length proteins, serum-starved HEK293T, n=6, vs WT RSK1
# Summary of the method: as §1
# PARD3B = test: NanoBiT protein-protein interaction assay; type: cell-based, human; details: PARD3B 1–913, serum-starved HEK293T, n=6, vs WT RSK1
# Summary of the method: as §1
# ARHGEF12 = test: NanoBiT protein-protein interaction assay; type: cell-based, human; details: full-length proteins, serum-starved HEK293T, n=6, vs WT RSK1
# Summary of the method: as §1
Molecule,steady-state luminescence of interaction sensor (MAGI1),serum-stimulated RhoA activity (RhoA),steady-state luminescence of interaction sensor (SYNJ2BP),steady-state luminescence of interaction sensor (GOPC),steady-state luminescence of interaction sensor (PARD3B),steady-state luminescence of interaction sensor (ARHGEF12),basal RhoA activity (RhoA; transfected)
B1,significantly reduced the luminescent signal,only minor increment,significantly reduced the luminescent signal,significantly reduced the luminescent signal,significantly reduced the luminescent signal,significantly reduced the luminescent signal,
B2,high luminescence signals,increased RhoA activity,high luminescence signals,high luminescence signals,high luminescence signals,high luminescence signals,increased level of basal RhoA activity
B3,,,decreased the luminescence outputs,,decreased the luminescence outputs,,
